# FN deposit inh: fibronectin deposition inhibition. AH1F fibroblasts, Alexa488-fibronectin deposition fluorescence, overnight. actives 0.086% (n = 350,000). AID 743247. inhibition, % at 12.6 µM;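 active = mean inhibition across replicates of 30% or more, regardless of how many single replicates reach that level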
#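 Assay system: AH1F fibroblasts / Quantity: 10000 cells per well / Medium: DMEM plus 2% serum, read in PBS / Reagent: labelled fibronectin 24 nM / Dosing: single dose, pinned / Times: 1 h cell attachment, overnight exposure to compound and label / Signal: fluorescence, ex 485 nm, em 525 nm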
# ARNT-TACC3 inh: disruptors of human ARNT/TACC3 interaction. actives 0.66% (n = 390,000). AID 623870. inhibition, % at 9.99 µM. AlphaScreen His-ARNT PAS-B/GST-TACC3 binding, luminescence; TACC3 fragment carries E629A point mutation. Q9Y6A5;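 active = mean inhibition of replicates at least 50% and at least half of replicates each reaching 50%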
# ERp5 inh: inhibitors of human ERp5; Q15084; ERp5 insulin aggregation, absorbance 650 nm, 90 min; inhibition, % at 9.99 µM; actives 0.05% (n = 350,000); AID 651711;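 active = mean replicate inhibition above about 25%, with every replicate also reaching it, limit read from the data, passing the limit was not always enough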
# Target sequence (Q15084 whole entry, looked up): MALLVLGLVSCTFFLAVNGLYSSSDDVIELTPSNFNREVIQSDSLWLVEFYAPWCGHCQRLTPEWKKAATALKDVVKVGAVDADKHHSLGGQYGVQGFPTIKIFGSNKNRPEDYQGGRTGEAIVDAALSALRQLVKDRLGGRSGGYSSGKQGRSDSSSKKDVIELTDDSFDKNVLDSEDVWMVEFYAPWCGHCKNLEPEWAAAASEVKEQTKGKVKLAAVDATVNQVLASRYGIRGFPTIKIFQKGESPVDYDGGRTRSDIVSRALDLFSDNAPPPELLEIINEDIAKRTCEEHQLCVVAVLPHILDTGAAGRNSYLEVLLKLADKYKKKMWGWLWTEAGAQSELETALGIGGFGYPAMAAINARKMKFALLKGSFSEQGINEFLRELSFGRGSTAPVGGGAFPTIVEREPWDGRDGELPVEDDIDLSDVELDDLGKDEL
# PDI inh: blocks human protein disulfide isomerase activity; inhibition, % at 10 µM; PDI insulin aggregation turbidity, A650, 90 min; P07237; actives 0.052% (n = 350,000);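 active = mean inhibition across replicates of 30% or more, whatever share of single replicates reach that level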
# FGF22 binding: shifts melting point of recombinant human FGF22; recombinant FGF22 thermal shift, SYPRO orange fluorescence; percent of sucrose octasulfate shift, DMSO zero; activity (Tm shift, normalised), % at 9.99 µM; actives 1.5% (n = 340,000);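 active = mean Tm shift, scaled 0 neutral to 100 positive control, at about 1.3% or above, every replicate too, limit read from the data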
# MLL AF4-AF9 inh: MLL-AF4/AF9 protein interaction inhibition | P42568 | inhibition, % at 10 µM | AlphaScreen, biotin-AF4 peptide binding to FLAG-AF9 | actives 0.47% (n = 350,000);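 active = every replicate reaching a set inhibition limit, whatever the replicate mean, cut at about 25% in these data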
# A number is an active result; i = inactive; nt = no result shown; + = active, no number. Most compounds without a hit are left out; they make up all but 2.1% or so of the library.
SMILES,FN deposit inh,ARNT-TACC3 inh,ERp5 inh,PDI inh,FGF22 binding,MLL AF4-AF9 inh
O=C(CC1C(=O)NCCN1Cc1ccc(-c2ccccc2)cc1)NCCc1ccccn1 (centres undefined),nt,i,i,i,i,i
CCOc1cc(C(c2c(C)[nH][nH]c2=O)c2c(C)[nH][nH]c2=O)cc([N+](=O)[O-])c1O,i,+,i,i,i,i
Cc1ccc(C(C[N+](=O)[O-])c2c(C)[nH]n(-c3ccccc3)c2=O)cc1 (centres undefined),i,51,i,i,i,i
COc1ccc(NC(=O)Nc2ccc3c(c2)C(=O)N([C@H](C)CO)C[C@H](C)[C@@H](CN(C)C(=O)c2ccccc2)OCCCC[C@H](C)O3)cc1,nt,i,i,nt,i,i
CC(C)CC1NC(=O)N(CCCCN2C(=O)c3ccccc3C2=O)C1=O (centres undefined),i,i,i,i,44,i
Cc1noc(C)c1NC(=O)N[C@H]1C=C[C@H](CC(=O)Nc2ccc(-c3ccccc3)cc2)O[C@H]1CO,i,i,i,nt,i,i
C/C(=N\NC(N)=S)c1ccc2c(c1)OCCO2,i,i,i,i,i,i
CCn1c(=O)cc(OCC(=O)Nc2ccc(OC)c(OC)c2)c2ccccc21,i,i,i,i,43,i
CC(C)NC(=O)N(C)C[C@@H]1Oc2ccc(NC(=O)Nc3ccc(C(F)(F)F)cc3)cc2CC(=O)N([C@@H](C)CO)C[C@H]1C,i,46,i,nt,i,i
COc1ccc(S(=O)(=O)N2CCOCC2)cc1NC(=O)[C@@H]1CCCN1C(=O)c1cccs1,i,i,i,i,43.2,i
COc1ccc2nc(NC(=O)CSc3nc(SC)ns3)sc2c1,nt,i,i,i,i,i
Cc1noc(C)c1S(=O)(=O)Nc1ccc2c(c1)C(=O)N([C@@H](C)CO)C[C@@H](C)[C@@H](CN(C)Cc1ccccc1)OCCCC[C@@H](C)O2,i,i,i,nt,i,i
CC(CC(=O)O)CC(=O)Nc1cccc([N+](=O)[O-])c1 (centres undefined),i,i,i,i,43,i
c1csc(CNc2ncnc3ccc(-c4ccc5c(c4)OCO5)cc23)c1,i,i,i,i,44,i
CCCC(=O)Nc1ccc2c(c1)C(=O)N(C)C[C@@H](OC)[C@H](C)CN(C(C)=O)[C@@H](C)CO2,i,i,i,nt,i,i
C[C@@H]1CN([C@H](C)CO)C(=O)c2cc(C3=CCCCC3)cnc2O[C@@H]1CN(C)C(=O)c1cccc(F)c1,nt,i,i,nt,i,i
O=C(C[C@@H]1C[C@H]2c3cc(NC(=O)C4CCOCC4)ccc3O[C@H]2[C@@H](CO)O1)NCc1ccccc1,i,i,i,nt,i,i
COc1ccc(C(=O)OCC(=O)N(Cc2ccccc2)Cc2ccccc2)c(O)c1,i,nt,i,i,43,i
O=C(C[C@H]1CC[C@@H]2[C@H](COC[C@H](O)CN2S(=O)(=O)c2cccc(F)c2)O1)Nc1ccc(-c2ccccc2)cc1,i,i,i,nt,i,i
O=C(Cc1cccs1)Nc1cccc([N+](=O)[O-])c1,i,i,i,i,43,i
CCN1CCN(Cc2oc(CO)cc(=O)c2O)CC1,i,i,nt,i,nt,nt
COCC#Cc1cnc2c(c1)C(=O)N([C@@H](C)CO)C[C@H](C)[C@@H](CN(C)C(=O)NC1CCCC1)O2,i,i,49.8,nt,i,i
O=C(NCc1ccccc1)Nc1cccn(Cc2ccc(F)cc2)c1=O,nt,i,nt,i,nt,nt
CO[C@H]1CN(C)C(=O)c2ccc(NC(=O)Nc3ccccc3F)cc2OC[C@H](C)NC[C@H]1C,i,i,i,nt,i,i
C[C@@H]1CN([C@@H](C)CO)C(=O)c2cc(N(C)C)ccc2O[C@H]1CN(C)Cc1ccc(Oc2ccccc2)cc1,i,i,i,nt,i,45
COc1cccc(-c2ccc3c(c2)[C@H]2[C@H](CCN2C(=O)c2ccc(F)cc2)[C@@H](CO)N3C)c1,i,i,nt,nt,nt,nt
O=C1OC(Cc2ccccc2)(c2ccccc2)c2ccccc21 (centres undefined),i,nt,i,i,44,i
O=C(Nc1ccc(S(=O)(=O)N2CCOCC2)cc1)c1ccc(S(=O)(=O)N2CCOCC2)cc1,i,i,i,i,i,i

# Screening results deposited in PubChem BioAssay by Broad Institute.
